The record followed here is ChEMBL document CHEMBL1148371, “Sulfonyl-containing aldophosphamide analogues as novel anticancer prodrugs targeted against cyclophosphamide-resistant tumor cell lines” (J Med Chem, 2004).

For one data set, the system named is V79. Nature of the data set: In vitro cytotoxicity against V-79 chinese hamster lung fibroblasts (3 hr drug exposure time) by clonogenic assay. The class given is functional, cell-based. To be noted: Cricetulus griseus, V79, 3 h. A digest of the protocol: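 Subcloned V-79 cells in MEM with 10% heat-inactivated FBS were used. 500 log-phase cells per dish were seeded and left 12–15 h. Cells were exposed to drug or solvent for 3 h at 37 °C, rinsed with HBSS, and grown 5–6 days. Colonies were fixed with EtOH, stained with crystal violet and counted against solvent control. IC50 (50% loss of clonogenic survival) came from the semilog concentration–survival plot; three experiments.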

The nature of data set [1]: Half life period in human plasma using phosphate buffer (0.08 M). The data set is classed as ADME, cell-free.
A short description of data set [2]: Half life period in phosphate buffer (0.08 M). The data set is classed as ADME. In short, it runs like this: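 Prodrug was incubated in 0.08 M phosphate buffer pH 7.4 at 37 °C with shaking, mostly at 3–9 mM (0.8 or 0.3 mM for some). Incubation was stopped with 2.0 M acetate pH 5.0 plus EtOH. Parent compound was quantified by silica TLC (UV 254 nm or NBP stain) and densitometry against a zero-time control. kobs came from the ln(% remaining) versus time slope; t1/2 = 0.693/kobs.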

In data set [3] the test system is P388/CPA. Nature of the data set: In vivo antitumor activity against P388/CPA leukemia (resistant) in mice measured by increase in life span after 200 mg/kg compound administration. The class given is functional. As to conditions: Mus musculus. In short, it runs like this:
(§1)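 CD2F1 mice (24–26 g) were implanted ip with 10^6 P388/0 or P388/CPA leukemia cells on day 0. A single ip dose (100, 200 or 400 mg/kg) in saline or saline–Tween 80 was given on day 1; vehicle controls were included. Five mice were used per dose. Survival was followed for 33 days against untreated controls and reported as % increase in life span and number of long-term survivors.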

Data set [4] concerns P388/CPA. Nature of the data set: In vivo antitumor activity against P388/CPA leukemia in mice (resistant) measured by increase in life span after 100 mg/kg compound administration. The data set is classed as functional. As to conditions: Mus musculus. A digest of the protocol:
as §1

The test system of data set [5] is P388. Nature of the data set: In vivo antitumor activity against P388/0 (wild) leukemia in mice measured by increase in life span after 100 mg/kg compound administration. The data set is classed as functional. To be noted: Mus musculus. In short, it runs like this: as §1
The subject of data set [6] is P388. Nature of the data set: In vivo antitumor activity against P388/0 (wild) leukemia in mice measured by increase in life span after 200 mg/kg compound administration. The class given is functional. To be noted: Mus musculus. A digest of the protocol: as §1
A short description of data set [7]: In vivo antitumor activity against P388/0 (wild) leukemia in mice measured by increase in life span after 400 mg/kg compound administration; Toxic. Further details: dose 400 mg/kg. The data set is classed as toxicity, organism-based. To be noted: mouse. A digest of the protocol:
as §1

Data set [8] is described as follows: In vivo antitumor activity against P388/CPA leukemia (resistant) in mice measured by increase in life span after 400 mg/kg compound administration; Toxic. The data set is classed as toxicity, organism-based. Details: dose 400 mg/kg. To be noted: mouse. A digest of the protocol:
as §1

The subject of data set [9] is P388/CPA. Nature of the data set: In vivo antitumor activity against P388/CPA leukemia (resistant) in mice measured by increase in life span after 400 mg/kg compound administration. The data set is classed as functional. As to conditions: Mus musculus. In short, it runs like this:
as §1

Data set [10] has as its system P388. Nature of the data set: In vivo antitumor activity against P388/0 (wild) leukemia in mice measured by increase in life span after 400 mg/kg compound administration. The data set is classed as functional. As to conditions: Mus musculus. A digest of the protocol:
as §1

Data set [11] relates to P388. Nature of the data set: Number of long-term (33-day) survival P388/0 (wild) leukemia mice (5) after 400 mg/kg compound administration. The class given is functional, Mus musculus. A digest of the protocol: as §1
Data set [12] in a line: Half life period in phosphate buffer (0.2 M). The class given is ADME.
Data set [13] is described as follows: In vivo antitumor activity against P388/0 (wild) leukemia in mice measured by increase in life span after 200 mg/kg compound administration; Toxic. The class given is toxicity, organism-based. Details: dose 200 mg/kg. As to conditions: mouse. In short, it runs like this: as §1

For the compound `Cc1ccc(SCCO)cc1`, in the data set with V79, inhibition was half-maximal at 69.1 µM (IC50).

In turn, `CSCC(OP(=O)(N(CCCl)CCCl)N(CCCl)CCCl)c1ccccc1` (stereo not given) gave an IC50 in the data set on V79 of 69.1 µM.

Take `O=[N+]([O-])c1ccc(S(=O)(=O)CCOP(=O)(N(CCCl)CCCl)N(CCCl)CCCl)cc1`: the half-life was 0.37 h in data set [1] and 0.69 h in data set [2]. Moreover, the ILS at 200 mg/kg worked out at 68% in the data set on P388/CPA [3] and 120% in the data set with P388 [6]. In addition, the increase in life span (ILS) at 100 mg/kg was 84% in the data set on P388/CPA [4] and 100% in the data set on P388 [5]. In addition, the ILS entry in [7] and in data set [8] was “Toxic” throughout. The compound further gave an IC50 in the data set on V79 of 1.8 µM.

Consider `CS(=O)(=O)CCOc1ccc([N+](=O)[O-])c([N+](=O)[O-])c1`, for which inhibition with V79 was half-maximal at 69.1 µM (IC50).

With `Cc1ccc(S(=O)(=O)CCOP(N)(=O)N(CCCl)CCCl)cc1` (stereo not given), the half-life in data set [1] was 4.8 h; in [2], 12.8 h. For the same compound, the values for the ILS at 200 mg/kg in the data set with P388/CPA [3] and in the data set with P388 [6] were 28% and 50%, respectively. Moreover, the ILS at 400 mg/kg worked out at 44% in the data set on P388/CPA [9] and 90% in the data set with P388 [10]. The ILS at 100 mg/kg came to 28% in the data set on P388/CPA [4] and 20% in the data set on P388 [5]. The compound further registered an IC50 in the data set on V79 of 11.5 µM.

For the compound `CS(=O)(=O)CCOP(=O)(NCCCl)NCCCl`, the half-life in data set [1] is 2.2 h; in [2], 6.4 h. The increase in lifespan (ILS) at 200 mg/kg is 84% with P388/CPA [3] and 52% in the data set with P388 [6]. The ILS at 400 mg/kg in the data set on P388/CPA [9] came out at 108%; in the data set with P388 [10], 100%. Further, the increase in life span (ILS) at 100 mg/kg is 20% in the data set on P388/CPA [4] and 33% with P388 [5]. This compound yielded a Number in the data set with P388 [11] of 1. The compound further came in with an IC50 with V79 of 68 µM.

With `CS(=O)(=O)CCOP(=O)(N(CCCl)CCCl)N(CCCl)CCCl`, the half-life in [1] was 1.6 h; in data set [2], 7.2 h. Moreover, the ILS at 200 mg/kg came out at 28% in the data set on P388/CPA [3] and 10% in the data set with P388 [6]. For the same compound, the ILS at 400 mg/kg with P388/CPA [9] was found to be 60%; with P388 [10] it was 30%. The results for the ILS at 100 mg/kg with P388/CPA [4] and in the data set with P388 [5] were 12% and 10%, respectively. In addition, half-maximal inhibition in the data set on V79 (IC50) was put at 24.1 µM.

Compound `O=P(O)(NCCCl)NCCCl` [PALIFOSFAMIDE] gave a half-life in data set [12] of 1 h. The same compound had an ILS at 100 mg/kg in the data set on P388 [5] of 92%. The ILS result in data set [13] is “Toxic”. It took 60.9 µM to reach half-maximal inhibition in the data set on V79 (IC50).

For `Cc1ccc(SCCOP(N)(=O)N(CCCl)CCCl)cc1` (stereo not given), in the data set on V79, inhibition was half-maximal at 69.1 µM (IC50).

As to `Cc1ccc(S(=O)(=O)CCOP(=O)(NCCCl)NCCCl)cc1`, the values for the half-life in data set [1] and in data set [2] were 4.4 h and 12.1 h, respectively. The figures for the ILS at 200 mg/kg with P388/CPA [3] and in the data set on P388 [6] were 12% and 14%, respectively. Besides, the values for the ILS at 400 mg/kg in the data set with P388/CPA [9] and in the data set with P388 [10] were 36% and 23%, respectively. In addition, the ILS at 100 mg/kg in the data set on P388/CPA [4] was found to be 4%; in the data set on P388 [5] it was 23%. This compound had an IC50 with V79 of 9.5 µM.

`CSCCOc1ccc([N+](=O)[O-])c([N+](=O)[O-])c1` showed an IC50 with V79 of 69.1 µM. This counts as double-digit micromolar.

`O=[N+]([O-])c1ccc(SCCO)cc1` displayed an IC50 with V79 of 69.1 µM.

Consider `CS(=O)(=O)CC(OP(=O)(N(CCCl)CCCl)N(CCCl)CCCl)c1ccccc1` (stereo not given), for which the half-life was 1 h in data set [1] and 1.8 h in data set [2]. The ILS at 200 mg/kg with P388/CPA [3] and in the data set with P388 [6] was 20% throughout. Also, the ILS at 400 mg/kg in the data set with P388/CPA [9] came out at 60%; in the data set on P388 [10], 20%. The ILS at 100 mg/kg in the data set with P388/CPA [4] was determined as 4%; in the data set with P388 [5] it was 10%. For the same compound, the IC50 with V79 came to 15.2 µM.

Take `CSCCOP(=O)(N(CCCl)CCCl)N(CCCl)CCCl`: in the data set on V79, the IC50 turned out to be 69.1 µM.

With `O=P(NCCCl)(NCCCl)OCCS(=O)(=O)c1ccccc1`, the half-life in data set [1] was 2.6 h; in data set [2], 6.4 h. The increase in life span (ILS) at 200 mg/kg in the data set on P388/CPA [3] amounted to 28%; in the data set on P388 [6], 33%. Also, the results for the increase in lifespan (ILS) at 400 mg/kg in the data set on P388/CPA [9] and with P388 [10] were 60% and 33%, respectively. In addition, the increase in life span (ILS) at 100 mg/kg in the data set on P388/CPA [4] came to 20%; in the data set on P388 [5], 33%. This compound also displayed an IC50 in the data set with V79 of 13.9 µM.

For the compound `CSCCO`, the IC50 with V79 came out at 69.1 µM.

Regarding `O=[N+]([O-])c1ccc(S(=O)(=O)CCOP(=O)(NCCCl)NCCCl)cc1`, the half-life was below 0.01 h in data set [1] and 0.08 h in [2]. Moreover, the ILS at 200 mg/kg was 92% in the data set with P388/CPA [3] and 138% in the data set with P388 [6]. Further, the figures for the ILS at 100 mg/kg in the data set on P388/CPA [4] and with P388 [5] were 60% and 71%, respectively. The ILS entry in [7] and in data set [8] was “Toxic” in each case. Also, the IC50 with V79 was 2.1 µM.
